Assay results reported in ChEMBL document CHEMBL1147898, “Synthesis and preliminary pharmacological evaluation of the four stereoisomers of (2S)-2-(2'-phosphono-3'-phenylcyclopropyl)glycine, the first class of 3'-substituted trans C1'-2'-2-(2'-phosphonocyclopropyl)glycines” (Bioorg Med Chem, 2007).

Key:
[1] = target: Metabotropic glutamate receptor 6 (Rattus norvegicus, UniProt P35349); assay: Activity at rat recombinant mGluR6 expressed in CHO cells assessed as cAMP production; assay type: functional, cell-based
Summary of the method: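 rmGluR6 expressed in CHO cells. Potency was measured from cAMP formation, reported as EC50. Means ± SEM of at least three independent experiments, each in triplicate.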

[2] = target: Metabotropic glutamate receptor 1 (Rattus norvegicus, UniProt P23385); assay: Activity at rat recombinant mGluR1 expressed in CHO cells assessed as intracellular calcium concentration; assay type: functional, cell-based
[3] = target: T1, Metabotropic glutamate receptor 4 (Rattus norvegicus, UniProt P31423); assay: Agonist activity at rat recombinant mGluR4 expressed in BHK cells; assay type: functional, cell-based
Summary of the method: (§1)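 Group III functional read-out: cAMP formation measured in BHK cells expressing hmGluR7 or rmGluR4. EC50 reported in µM as means ± SEM of at least three independent experiments, each performed in triplicate.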

[4] = target: Metabotropic glutamate receptor 8 (Rattus norvegicus, UniProt P70579); assay: Displacement of [3H]LY341495 from rat recombinant mGluR8 expressed in BHK cells by SPA assay; assay type: cell-based
Summary of the method: (§2)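 Scintillation proximity binding assay on membranes of BHK cells expressing rmGluR4 or rmGluR8. Radioligand was [3H]-L-AP4 for rmGluR4 and [3H]-LY341495 for rmGluR8. Values are means ± SEM of at least three independent experiments performed in triplicate.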

[5] = target: Metabotropic glutamate receptor 5 (Rattus norvegicus, UniProt P31424); assay: Activity at rat recombinant mGluR5 expressed in CHO cells assessed as intracellular calcium concentration; assay type: functional, cell-based
[6] = target: Metabotropic glutamate receptor 7 (Homo sapiens, UniProt Q14831); assay: Activity at human recombinant mGluR7 expressed in BHK cells assessed as cAMP production; assay type: functional, cell-based; summary of the method: as §1
[7] = target: T1, Metabotropic glutamate receptor 4; assay: Displacement of [3H]L-AP4 from rat recombinant mGluR4 expressed in BHK cells by SPA assay; assay type: cell-based; summary of the method: as §2
[8] = target: Metabotropic glutamate receptor 2 (Homo sapiens, UniProt Q14416); assay: Activity at human recombinant mGluR2 expressed in BHK cells assessed as stimulation of [35S]GTP-gamma-S binding; assay type: functional, cell-based

T1 sequence (P31423 whole entry): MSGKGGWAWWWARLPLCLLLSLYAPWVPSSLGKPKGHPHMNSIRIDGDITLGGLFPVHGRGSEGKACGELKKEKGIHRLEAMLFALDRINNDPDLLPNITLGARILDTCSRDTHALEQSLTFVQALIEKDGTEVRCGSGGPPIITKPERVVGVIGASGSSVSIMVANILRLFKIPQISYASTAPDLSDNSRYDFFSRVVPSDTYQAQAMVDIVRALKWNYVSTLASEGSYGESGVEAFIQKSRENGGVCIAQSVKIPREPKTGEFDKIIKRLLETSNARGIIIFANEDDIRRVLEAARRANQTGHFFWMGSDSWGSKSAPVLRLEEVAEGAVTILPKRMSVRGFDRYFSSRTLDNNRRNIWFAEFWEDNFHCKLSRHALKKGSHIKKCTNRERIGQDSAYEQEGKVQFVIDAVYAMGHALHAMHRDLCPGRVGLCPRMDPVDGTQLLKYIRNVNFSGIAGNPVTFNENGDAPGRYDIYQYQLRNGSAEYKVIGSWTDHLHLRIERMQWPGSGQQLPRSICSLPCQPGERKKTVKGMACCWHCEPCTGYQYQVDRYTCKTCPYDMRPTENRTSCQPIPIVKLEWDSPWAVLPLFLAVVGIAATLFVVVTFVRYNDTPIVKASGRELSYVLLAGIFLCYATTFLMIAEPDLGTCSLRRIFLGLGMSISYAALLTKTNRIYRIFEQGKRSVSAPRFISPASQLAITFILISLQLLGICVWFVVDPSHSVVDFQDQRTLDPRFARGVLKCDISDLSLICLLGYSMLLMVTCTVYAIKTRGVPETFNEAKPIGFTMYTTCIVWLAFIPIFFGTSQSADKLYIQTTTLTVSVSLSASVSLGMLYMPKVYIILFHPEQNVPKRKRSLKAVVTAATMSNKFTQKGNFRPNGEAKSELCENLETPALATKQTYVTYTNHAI
Chain of Metabotropic glutamate receptor 1 (P23385 whole entry): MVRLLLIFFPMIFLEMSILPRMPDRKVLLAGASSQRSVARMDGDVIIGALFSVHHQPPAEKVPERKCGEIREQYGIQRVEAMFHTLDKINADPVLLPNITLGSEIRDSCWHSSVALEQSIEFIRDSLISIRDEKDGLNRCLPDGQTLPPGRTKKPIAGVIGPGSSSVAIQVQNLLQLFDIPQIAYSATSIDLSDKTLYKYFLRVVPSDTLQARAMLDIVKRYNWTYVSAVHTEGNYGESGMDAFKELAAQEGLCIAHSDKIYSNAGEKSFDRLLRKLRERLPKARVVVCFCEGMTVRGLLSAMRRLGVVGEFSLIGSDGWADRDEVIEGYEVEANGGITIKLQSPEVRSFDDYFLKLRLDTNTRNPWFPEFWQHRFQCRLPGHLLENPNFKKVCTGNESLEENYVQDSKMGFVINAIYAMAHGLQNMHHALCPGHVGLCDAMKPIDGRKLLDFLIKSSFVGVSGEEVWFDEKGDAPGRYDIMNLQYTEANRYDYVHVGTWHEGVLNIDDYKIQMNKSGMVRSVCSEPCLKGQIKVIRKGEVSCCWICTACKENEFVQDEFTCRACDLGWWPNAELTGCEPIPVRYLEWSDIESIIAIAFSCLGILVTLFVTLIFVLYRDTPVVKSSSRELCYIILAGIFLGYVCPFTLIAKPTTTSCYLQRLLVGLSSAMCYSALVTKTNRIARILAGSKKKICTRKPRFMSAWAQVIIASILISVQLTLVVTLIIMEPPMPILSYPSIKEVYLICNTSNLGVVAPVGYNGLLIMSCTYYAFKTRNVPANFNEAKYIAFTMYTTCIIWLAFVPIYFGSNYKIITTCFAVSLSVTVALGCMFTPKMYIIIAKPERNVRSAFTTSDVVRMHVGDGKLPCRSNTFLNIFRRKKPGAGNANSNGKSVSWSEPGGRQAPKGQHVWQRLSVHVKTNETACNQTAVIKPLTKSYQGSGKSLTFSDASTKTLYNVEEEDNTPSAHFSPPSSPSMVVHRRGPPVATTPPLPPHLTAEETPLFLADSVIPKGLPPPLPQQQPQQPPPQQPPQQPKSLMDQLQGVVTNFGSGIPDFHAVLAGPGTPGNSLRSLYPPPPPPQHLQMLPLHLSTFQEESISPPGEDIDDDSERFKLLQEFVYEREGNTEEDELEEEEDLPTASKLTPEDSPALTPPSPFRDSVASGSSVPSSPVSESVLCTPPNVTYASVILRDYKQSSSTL
Chain of Metabotropic glutamate receptor 5 (P31424 whole entry): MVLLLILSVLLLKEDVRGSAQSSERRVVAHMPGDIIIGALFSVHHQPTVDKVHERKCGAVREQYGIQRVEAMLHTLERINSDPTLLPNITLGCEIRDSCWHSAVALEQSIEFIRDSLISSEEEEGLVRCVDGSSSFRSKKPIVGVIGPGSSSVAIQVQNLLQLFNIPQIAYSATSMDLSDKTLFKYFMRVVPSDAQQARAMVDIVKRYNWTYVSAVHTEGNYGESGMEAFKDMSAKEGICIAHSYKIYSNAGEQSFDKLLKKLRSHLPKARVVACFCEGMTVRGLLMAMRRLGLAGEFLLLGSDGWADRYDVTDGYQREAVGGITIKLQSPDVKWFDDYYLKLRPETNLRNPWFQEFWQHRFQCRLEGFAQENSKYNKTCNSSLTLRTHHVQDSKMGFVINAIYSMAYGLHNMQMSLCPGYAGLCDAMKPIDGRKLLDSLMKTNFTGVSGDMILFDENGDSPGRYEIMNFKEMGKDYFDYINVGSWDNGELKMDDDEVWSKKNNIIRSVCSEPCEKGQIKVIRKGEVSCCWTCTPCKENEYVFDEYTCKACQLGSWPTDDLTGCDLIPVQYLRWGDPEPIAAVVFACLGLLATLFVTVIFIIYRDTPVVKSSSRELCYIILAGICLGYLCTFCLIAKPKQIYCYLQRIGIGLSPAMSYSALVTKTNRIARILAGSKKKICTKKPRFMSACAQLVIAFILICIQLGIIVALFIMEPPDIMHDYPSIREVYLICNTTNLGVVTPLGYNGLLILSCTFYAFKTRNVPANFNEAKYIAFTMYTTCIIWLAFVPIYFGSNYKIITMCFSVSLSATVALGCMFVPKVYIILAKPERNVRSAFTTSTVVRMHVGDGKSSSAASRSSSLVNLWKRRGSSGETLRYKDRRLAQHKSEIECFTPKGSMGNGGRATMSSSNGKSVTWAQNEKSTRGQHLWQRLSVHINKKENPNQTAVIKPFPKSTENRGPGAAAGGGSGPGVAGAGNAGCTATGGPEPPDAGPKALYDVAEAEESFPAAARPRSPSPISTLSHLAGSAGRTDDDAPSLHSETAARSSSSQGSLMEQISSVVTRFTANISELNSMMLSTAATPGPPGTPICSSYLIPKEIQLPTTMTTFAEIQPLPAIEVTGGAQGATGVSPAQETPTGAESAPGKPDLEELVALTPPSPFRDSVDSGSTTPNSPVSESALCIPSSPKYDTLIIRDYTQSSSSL
Chain of Metabotropic glutamate receptor 8 (P70579 whole entry): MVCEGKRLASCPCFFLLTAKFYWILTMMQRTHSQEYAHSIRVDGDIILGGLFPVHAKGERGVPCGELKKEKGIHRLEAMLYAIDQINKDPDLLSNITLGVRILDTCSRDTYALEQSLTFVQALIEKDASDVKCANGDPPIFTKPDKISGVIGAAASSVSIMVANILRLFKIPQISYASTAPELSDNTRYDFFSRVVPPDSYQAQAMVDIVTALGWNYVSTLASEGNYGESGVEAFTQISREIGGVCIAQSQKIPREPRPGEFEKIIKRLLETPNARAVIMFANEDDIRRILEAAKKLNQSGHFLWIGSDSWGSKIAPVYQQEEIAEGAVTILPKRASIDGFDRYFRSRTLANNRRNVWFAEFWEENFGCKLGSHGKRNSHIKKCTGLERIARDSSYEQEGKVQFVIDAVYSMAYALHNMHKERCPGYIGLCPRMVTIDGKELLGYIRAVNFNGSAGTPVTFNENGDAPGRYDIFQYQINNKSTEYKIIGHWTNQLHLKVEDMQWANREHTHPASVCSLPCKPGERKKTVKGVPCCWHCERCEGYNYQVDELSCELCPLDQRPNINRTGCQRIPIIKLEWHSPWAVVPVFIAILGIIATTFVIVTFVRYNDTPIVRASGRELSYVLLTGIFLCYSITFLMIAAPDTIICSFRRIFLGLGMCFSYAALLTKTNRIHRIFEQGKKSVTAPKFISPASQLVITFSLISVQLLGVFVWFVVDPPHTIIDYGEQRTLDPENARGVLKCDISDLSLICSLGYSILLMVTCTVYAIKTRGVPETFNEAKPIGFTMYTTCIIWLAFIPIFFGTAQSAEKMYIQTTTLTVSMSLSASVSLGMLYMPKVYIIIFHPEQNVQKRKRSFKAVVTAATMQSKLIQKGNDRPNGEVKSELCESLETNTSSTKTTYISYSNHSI
Chain of Metabotropic glutamate receptor 6 (P35349 whole entry): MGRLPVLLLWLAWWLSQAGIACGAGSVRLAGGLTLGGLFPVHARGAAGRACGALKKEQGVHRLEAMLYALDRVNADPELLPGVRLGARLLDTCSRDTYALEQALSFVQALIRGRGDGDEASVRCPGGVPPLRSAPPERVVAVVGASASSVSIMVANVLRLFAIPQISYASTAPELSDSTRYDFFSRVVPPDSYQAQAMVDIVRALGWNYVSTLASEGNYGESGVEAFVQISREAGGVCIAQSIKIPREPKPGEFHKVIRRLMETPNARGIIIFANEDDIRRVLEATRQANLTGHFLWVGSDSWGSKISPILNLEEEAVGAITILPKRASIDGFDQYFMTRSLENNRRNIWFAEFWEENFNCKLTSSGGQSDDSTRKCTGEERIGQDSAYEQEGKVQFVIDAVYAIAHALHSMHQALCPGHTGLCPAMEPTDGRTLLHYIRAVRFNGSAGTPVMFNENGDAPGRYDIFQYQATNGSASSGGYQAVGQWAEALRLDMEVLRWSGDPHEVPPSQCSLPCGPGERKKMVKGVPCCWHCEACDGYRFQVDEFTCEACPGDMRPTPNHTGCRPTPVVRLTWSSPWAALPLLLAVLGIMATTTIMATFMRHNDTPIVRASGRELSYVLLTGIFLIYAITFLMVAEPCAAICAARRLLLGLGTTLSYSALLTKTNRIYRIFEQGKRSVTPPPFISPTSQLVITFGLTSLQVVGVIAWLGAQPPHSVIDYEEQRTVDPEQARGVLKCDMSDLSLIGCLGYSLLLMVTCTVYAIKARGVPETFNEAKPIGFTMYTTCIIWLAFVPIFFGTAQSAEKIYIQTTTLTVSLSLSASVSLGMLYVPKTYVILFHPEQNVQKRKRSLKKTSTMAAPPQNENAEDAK

Structure (SMILES)	EC50 [1]	EC50 [2]	EC50 [3]	Ki [4]	EC50 [5]	EC50 [6]	Ki [7]	EC50 [8]
NC(C(=O)O)[C@H]1C[C@@H]1P(=O)(O)O (some centres not stated)	13 µM	> 1000 µM	9.4 µM	63 µM	> 1000 µM	700 µM	7.4 µM	> 1000 µM
NC(C(=O)O)[C@@H]1[C@@H](c2ccccc2)[C@H]1P(=O)(O)O (some centres not stated)	> 1000 µM	> 1000 µM			> 1000 µM	> 1000 µM	> 1000 µM	> 1000 µM
NC(C(=O)O)[C@H]1[C@@H](c2ccccc2)[C@@H]1P(=O)(O)O (some centres not stated)		> 1000 µM		190 µM	> 1000 µM		630 µM	320 µM
NC(C(=O)O)[C@@H]1[C@H](c2ccccc2)[C@H]1P(=O)(O)O (some centres not stated)		> 1000 µM	> 1000 µM		> 1000 µM		> 1000 µM	> 1000 µM
NC(C(=O)O)[C@H]1[C@H](c2ccccc2)[C@@H]1P(=O)(O)O (some centres not stated)	51 µM	> 1000 µM	59 µM	130 µM	> 1000 µM	> 1000 µM	24 µM	> 1000 µM
